Screens as filed in PubChem.
Compounds with a hit are over-represented: about 2.3% of the library has one in this group of screens.
TRPC6 inh: mouse TRPC6 channel inhibitors, primary screen, cell-based, HEK293, membrane potential dye | Short transient receptor potential channel 6 (Mus musculus), Q61143 | ACh-evoked depolarization; hits give low values | B-score at 10 µM | hit rate 1.1% among 310,000 | AID 2553, 2010;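 active means B-score under library mean minus 3 SD, initial fluorescence not abnormally high, positive integrated signal ratio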;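 further: B-score derived from integrated fluorescence ratio over the kinetic read; more negative B-score means stronger inhibition of depolarization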
Target sequence (Q61143 whole entry, looked up): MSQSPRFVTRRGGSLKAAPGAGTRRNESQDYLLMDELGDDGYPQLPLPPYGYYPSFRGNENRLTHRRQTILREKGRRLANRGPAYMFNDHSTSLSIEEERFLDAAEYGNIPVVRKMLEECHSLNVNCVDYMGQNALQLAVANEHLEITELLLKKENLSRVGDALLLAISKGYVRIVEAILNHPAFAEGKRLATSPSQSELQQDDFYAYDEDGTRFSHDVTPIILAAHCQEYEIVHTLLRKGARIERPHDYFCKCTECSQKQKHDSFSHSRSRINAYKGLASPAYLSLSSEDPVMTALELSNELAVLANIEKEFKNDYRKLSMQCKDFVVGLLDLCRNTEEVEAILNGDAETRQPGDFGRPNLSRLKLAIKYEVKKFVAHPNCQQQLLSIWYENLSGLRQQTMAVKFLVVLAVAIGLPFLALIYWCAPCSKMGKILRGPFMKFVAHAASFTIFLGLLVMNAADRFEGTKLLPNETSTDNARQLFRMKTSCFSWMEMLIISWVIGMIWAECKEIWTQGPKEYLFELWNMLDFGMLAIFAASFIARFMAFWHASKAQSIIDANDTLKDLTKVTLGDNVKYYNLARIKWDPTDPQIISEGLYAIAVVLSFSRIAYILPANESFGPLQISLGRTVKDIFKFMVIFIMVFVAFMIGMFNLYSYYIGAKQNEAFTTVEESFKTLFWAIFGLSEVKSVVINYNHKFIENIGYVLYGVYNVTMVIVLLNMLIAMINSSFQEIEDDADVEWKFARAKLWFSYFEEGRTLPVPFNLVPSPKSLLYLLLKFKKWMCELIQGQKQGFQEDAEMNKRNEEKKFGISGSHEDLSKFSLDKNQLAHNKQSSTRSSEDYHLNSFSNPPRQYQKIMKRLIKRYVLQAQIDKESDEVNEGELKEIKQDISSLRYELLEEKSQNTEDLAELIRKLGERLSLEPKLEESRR
TRPC4 PAM: positive allosteric modulators of TRPC4, primary screen, cell-based, mouse TRPC4beta, HEK293 mu-opioid, Fluo-4 calcium. DAMGO EC20, Fluo-4 Ca2+ flux; hits give high values. B-score at 10 µM. hit rate 0.42% among 310,000;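 active means B-score of calcium response area above 5 SD of library B-scores, with initial fluorescence ratio within 5 SD of library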;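 further: B-score of integrated fluorescence ratio over time as area under calcium response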
TRPC6 act: mouse TRPC6 channel activators, primary screen, cell-based, HEK293, membrane potential dye; Short transient receptor potential channel 6 (Mus musculus), Q61143; HEK293-TRPC6 membrane potential dye fluorescence; hits give high values; B-score at 10 µM; hit rate 0.13% among 310,000;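 active means B-score of the integrated fluorescence ratio above library mean plus 3 SD, and starting fluorescence ratio within library mean plus 5 SD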;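 further: higher score means more depolarization so channel activation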
TRPC4 act: activators of mouse TRPC4 channel, primary screen, Fluo4 calcium, HEK293 TRPC4beta/mu-opioid cells; Fluo4 calcium fluorescence; hits give high values; B-score at 10 µM; hit rate 0.49% among 310,000; AID 2237, 2010;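 active means B-score above 5 SD of library B-scores, and initial fluorescence ratio not above library mean plus 5 SD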;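 further: positive B-score marks a calcium rise read as TRPC4 activation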
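Material: HEK293 stable line with TRPC4beta plus mu-opioid receptor; technique: Fluo4 calcium-sensitive dye fluorescence, kinetic, 1 Hz baseline; timing: Fluo4 dye loading 45 min at room temperature, 110 s recording; controls: assay buffer as low control, maximal DAMGO as high control; read-out: integrated baseline-normalised fluorescence ratio, converted to per-well B score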
TRPC4 block: inhibitors of mouse TRPC4 channel, primary screen, Fluo4 calcium, HEK293 TRPC4beta/mu-opioid cells; Short transient receptor potential channel 4 (Mus musculus), Q9QUQ5; DAMGO-evoked Fluo4 calcium flux; hits give low values; B-score at 10 µM; hit rate 0.39% among 300,000;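 active means B-score over 3 SD under the library average, no early fluorescence shift, positive overall ratio signal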
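test system = HEK293 cells with stable TRPC4beta plus mu-opioid receptor expression | detection = Fluo4 Ca2+ flux fluorescence | read-out = integrated fluorescence ratio relative to baseline, converted to per-well B score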
TRPC4 sel inh 2: mouse TRPC4 off-target activity of TRPC6 inhibitors, second screen. shares compounds with TRPC6 inh. HEK293 TRPC4/MOR, membrane potential dye fluorescence; channel activated by saturating DAMGO dose. inhibition, % at 10 µM. hit rate 42% among 920. AID 2776;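 active means compounds whose fluorescence signal differed from control wells by over 3 SD, either direction, in both duplicate plates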
TRPC4 spec: mouse TRPC4 modulation by TRPC6 hits, confirmation, selectivity assay for TRPC6 inhibitor project, cell-based, HEK293 TRPC4/mu-opioid, membrane potential dye. AID 2777, 2010. hit rate 61% among 920. membrane potential fluorescence. shares compounds with TRPC6 inh. activity change, negative = inhibition, % at 10 µM;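 active means rise or fall in signal beyond 3 SD of buffer-only wells in both replicate plates, either sign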;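 further: integrated kinetic ratio of fluorescence range over baseline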
HEK293 MPD ctr 2-1: nonspecific membrane potential effects, parental HEK293, confirmation, counter-screen for TRPC6 inhibitor project, cell-based, second counter screen | shares compounds with TRPC6 inh | parental HEK293 membrane potential dye fluorescence; maximal acetylcholine challenge after compound addition | signal change vs control, % at 10 µM | hit rate 31% among 920 | AID 2779, 2010;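 active means membrane potential signal moving either way by over 3 SD of the maximum-effect control, in both duplicate plates, meaning non-specific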
HEK293 MPD ctr-1: membrane potential modulation in parental HEK293, confirmation, counter-screen for TRPC6 inhibitor project, cell-based; shares compounds with TRPC6 inh; parental HEK293 membrane potential dye fluorescence; membrane potential signal change, % at 10 µM; hit rate 60% among 920;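 active means membrane potential signal shifting up or down by more than 3 SD of buffer-only wells, on both duplicate plates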
HEK293 MPD ctr-2: parental HEK293 membrane potential modulation, confirmation, counter-screen for TRPC6 modulator project, cell-based | shares compounds with TRPC6 inh | membrane potential dye fluorescence | membrane potential signal change, % at 10 µM | hit rate 51% among 2,400 | AID 488924, 2010;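 active means membrane potential signal moves up or down beyond 5 SD from buffer-only wells, on both duplicate plates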
HEK293 MPD ctr 2-2: second check of TRPC6 modulator effects in parental HEK293 cells | membrane potential dye fluorescence; after compound, maximal acetylcholine stimulation | hit rate 14% among 2,400 | inhibition, % at 10 µM | AID 488926 | shares compounds with TRPC6 inh;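 active means membrane potential signal drops by more than 5 SD from the mean control signal, in both duplicate plates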;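 further: plate controls were acetylcholine ECmax control wells for no effect and buffer only wells for full effect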
TRPC4/MOR mod: TRPC4 modulation by TRPC6 hit compounds, confirmation, selectivity assay for TRPC6 modulator project, cell-based, HEK293 TRPC4/mu-opioid, membrane potential dye, mouse | AID 488927, 2010 | shares compounds with TRPC6 inh | percent change from control (negative = decrease, positive = increase), % at 10 µM | membrane potential fluorescence | hit rate 69% among 2,400;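 active means membrane potential signal moved up or down beyond 5 SD of buffer control wells, in both duplicate plates, actives on both sides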;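 further: plate controls were assay buffer wells for no effect and DAMGO maximal-effect wells for full effect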
TRPC4/MOR inh 2: second check of whether TRPC6 modulators also affect mouse TRPC4; hit rate 55% among 2,400; inhibition, % at 10 µM; AID 488928; shares compounds with TRPC6 inh; HEK293 TRPC4/mu-opioid, membrane potential dye fluorescence; stimulated with maximal-effect DAMGO;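 active means drop in membrane potential signal beyond 5 SD of the control wells in both duplicate plates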;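 further: TRPC4 counter screen for TRPC6 hits run under conditions tuned for TRPC6 not TRPC4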
TRPC6 inh conf: mouse TRPC6 channel inhibitors, confirmation, HEK293 cells, membrane potential dye, duplicate | shares compounds with TRPC6 inh | ACh-evoked depolarization | inhibition, % at 10 µM | hit rate 43% among 3,300;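 active means fluorescence ratio falls more than 5 SD below the full-stimulation control mean, in both duplicate runs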;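 further: integrated fluorescence ratio of peak minus minimum over baseline after agonist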
TRPC6 act confirm: mouse TRPC6 channel activators, confirmation, HEK293 cells, membrane potential dye, duplicate. shares compounds with TRPC6 inh. HEK293-TRPC6 membrane potential dye fluorescence, FDSS. activation, % at 10 µM. hit rate 11% among 2,800. AID 488961, 2010;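 active means ratio signal rise beyond 5 SD above unstimulated control wells' mean, seen in both duplicate runs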;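 further: plate controls were buffer EC0 wells for no effect and acetylcholine ECmax response for full effect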
* marks the source's active call; other numbers are inactive results; i = inactive; . = not tested or not shown.

SMILES | TRPC6 inh | TRPC4 PAM | TRPC6 act | TRPC4 act | TRPC4 block | HEK293 MPD ctr-2 | HEK293 MPD ctr 2-2 | TRPC4/MOR mod | TRPC4/MOR inh 2 | TRPC6 inh conf | TRPC6 act confirm | others
CCOCCCn1c(=NC(=O)c2cccs2)c(C#N)cc2c(=O)n3cccc(C)c3nc21 | i | i | i | i | i | . | . | . | . | . | .
Cc1ccccc1NC(=O)CSc1cn[nH]n1 | i | i | i | i | i | . | . | . | . | . | .
NS(=O)(=O)c1ccc(CCNCc2cc(Br)ccc2OCc2ccccc2F)cc1 | -5.7* | i | i | i | i | i | i | i | 88%* | 56%* | i
COc1c(/C=N/Nc2nc(N3CCCCC3)nc(N3CCCCC3)n2)cccc1[N+](=O)[O-] | i | i | i | i | i | . | . | . | . | . | .
COc1ccc(-c2csc(N(CCCN(C)C)C(=O)c3cc(OC)c(OC)c(OC)c3)n2)cc1 | -5.7* | i | i | i | i | i | i | i | 66%* | i | i
Cc1cc(C)c2nc(C)cc(Nc3ccc(C(=O)N(C)C)cc3)c2c1 | -5.4* | i | i | i | i | -114%* | i | -22%* | i | i | i
CC(C)Cc1nnc(NC(=O)c2ccc(N3CCCC3=O)cc2)s1 | i | i | i | i | i | . | . | . | . | . | .
